The list is not random: actives were taken first. Their share in the collection is about 12%.
Dynein transport: dynein cargo transport inhibition; 3617.4 mouse cells, GR-EGFP nuclear translocation imaging; test concentration mostly 20 µM; stimulated with dexamethasone, 1 µM; hits give low values; z-score, hits read low; actives 0.47% (n = 220,000);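 active means plate z-score of nuclear minus cytoplasmic receptor signal below a set negative limit, without overly bright fluorescence or cell loss, cut at about -3.5 in these data, passing the limit was not always enough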;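 further: z-score of nuclear minus cytoplasmic ring GR-EGFP intensity difference per well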
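Schedule: 48 h induction, then 1 h compound, then 30 min agonist, 37 °C. Buffer or medium: tetracycline-free induction medium containing charcoal-stripped FBS. Reagent: 1.0 µM final dexamethasone stimulus. Evaluation: nuclear versus cytoplasmic GR-EGFP signal, averaged per well. Signal: high-content fluorescence imaging after fixation.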
Autophagy HCS: autophagy modulation, high-content screen; MEF GFP-LC3 puncta imaging; test concentration mostly 10 µM; actives 0.98% (n = 190,000); calls only at 10 µM (by protocol);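 active means percentage of spot-positive cells more than 3 SD above its plate mean, without a fluorescence outlier flag or 80% toxicity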;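 further: spot-positive cell cutoff set from DMSO-treated cells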
Lmaj promast: Leishmania major promastigote growth inhibition; Leishmania major promastigotes, resazurin fluorescence viability; inhibition, % at 10 µM; actives 9% (n = 200,000); AID 1063; in the data active means inhibition above about 50%;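 further: promastigotes grown with compound for 44 hours at 28 °C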
bCat nuc transl: beta-catenin nuclear translocation modulation; HeLa beta-catenin nuclear translocation, immunofluorescence imaging; nuclear translocation activity, % at 5 µM; actives 0.3% (n = 190,000); AID 1665;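 active means nuclear translocation activity above 50% at 5 µM, with a well cell count of 50 or more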;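 further: per-cell ratio of nuclear to cytoplasmic median beta-catenin stain intensity; plate controls were DMSO negative control for no effect and GSK-3 inhibitor IX positive control for full effect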
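Read-out: Nuclear/cytoplasmic beta-catenin signal ratio, % activation | Assay system: Human HeLa cell line | Times: 24 h compound exposure at 37°C, 5% CO2 | Signal: Fluorescence imaging of beta-catenin antibody stain plus DAPI | Dosing: 5 µM primary, 0.02–20 µM confirmation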
MT stabilizer: stabilizes microtubules in HeLa cells; HeLa tubulin immunostaining HCS, 24 h; share of cells brighter than vehicle mean+2SD; actives 0.83% (n = 200,000); % tubulin-high responders, % at 10 µM;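 active means plate Z-score above 3 for both tubulin-high and condensed-nucleus cell shares, with cell loss under 80%, at 10 µM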;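 further: anti alpha tubulin signal scored within the nucleus-defined area of each cell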
CHOP inhibitor: inhibitors of CHOP induction in ER stress response; CHO-K1 CHOP-promoter luciferase, tunicamycin-induced, 15-18 h; inhibition, % at 10 µM; actives 3.8% (n = 220,000); AID 2732;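 active means compounds that reduced the stress-induced luciferase reporter signal by more than about 70% of percent inhibition, limit read from the data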;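 further: 0% = tunicamycin plus vehicle and 100% = wells without tunicamycin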
CHOP inh conf: confirmation of CHOP induction inhibitors | shares compounds with CHOP inhibitor | CHO-CHOP promoter luciferase reporter, tunicamycin-induced, luminescence | inhibition, % at 10 µM | actives 45% (n = 2,100) | AID 504437;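 active means mean of three repeat readings of reporter signal inhibition above a set limit, cut at about 70% in these data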;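 further: 0% = tunicamycin plus vehicle and 100% = wells lacking tunicamycin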
An asterisk follows results filed as active; i = inactive; . = no result shown; + = active, no number.

SMILES | Dynein transport | Autophagy HCS | Lmaj promast | bCat nuc transl | MT stabilizer | CHOP inhibitor | CHOP inh conf
O=C1c2ccccc2C(=O)C12OC2c1ccc(Cl)cc1 (stereo unspecified) | -1.28 | i | 1.4 | -0.2 | 4.3 | 109.0* | -21.2
COc1ccc(NC(=O)Cc2c(Sc3ccccc3)c3ccccc3n2C)cc1 | 0.834 | i | -1.7 | -3.2 | 3.2 | 23.2 | .
COc1cc2c(cc1OC)C(c1ccccc1)N(C(=O)CCl)CC2 (stereo unspecified) | -3.22 | i | 98.9* | -1.8 | 2.2 | 110.7* | 117.1*
O=C(Nc1nnc(-c2ccccc2)s1)c1ccc(F)cc1 | 1.19 | i | -4.2 | -1.5 | 1.9 | 102.9* | 35.9
C=C(C)COc1ccc(-c2n[nH]c(C)c2-c2ccc(Br)cc2)c(O)c1 | -1.12 | + | 9.4 | . | 26.3* | . | 106.2*
O=C(NC1CC1)c1ccc(C2SCC(=O)N2Cc2ccccc2)cc1 (stereo unspecified) | 0.689 | i | 2.4 | -0.4 | 2.4 | 25.1 | .
CCO[C@H]1OC(C(=O)Nc2ccccc2)=C[C@@H](c2coc3ccccc3c2=O)[C@@H]1CCCO | -0.764 | i | 4.7 | -1.7 | 2.9 | 10.0 | .
COc1ccc2c(c1)c(C(=O)N/N=C/c1ccc(OC)c(OC)c1)c(C)n2C | 0.0747 | i | 4.2 | 1.1 | 4.3 | 13.4 | .
CCOC(=O)c1ccc(NC(=O)CSc2nnc(CCc3ccc(C)o3)n2-c2ccccc2)cc1 | -0.24 | i | 51.6* | -1.5 | 1.5 | 103.1* | 58.0
CCc1ccc(N/C(SC)=C(/C#N)C(N)=O)cc1 | -0.721 | i | -6.1 | 0.3 | 3.3 | 45.9 | .
CCCCCCn1c(CN2CCN(C(=O)OCC)CC2)nc2c1c(=O)n(C)c(=O)n2C | -0.0276 | i | 6.2 | . | 3.4 | . | .
COc1cc(/C=C/CN2CCN(Cc3ccc(C)o3)C(CCO)C2)ccc1O (stereo unspecified) | -0.477 | i | -0.7 | -1.8 | 1.0 | 25.2 | .
COC(=O)c1cccc(NC(=O)Nc2ccccc2OC)c1 | 0.667 | i | 10.6 | 0.4 | 5.4 | 32.5 | .
CC(/C=N/Nc1nnc2c(n1)[nH]c1ccccc12)=C\c1ccco1 | 0.679 | i | -2.6 | -14.1 | 2.2 | 107.1* | -26.8
Cc1ccccc1N1CCN(C(=O)c2ccc(Oc3ccc(C(F)(F)F)cn3)cc2)CC1 | 3.17 | i | -2.1 | -2.8 | 1.7 | 103.3* | 73.2*
Cc1occc1C(=O)NC(C)c1ccc2c(c1)OCO2 (stereo unspecified) | -0.626 | i | -1.5 | -0.7 | 2.7 | 0.1 | .
NC(=O)CCC(=O)N1CCCC(C(=O)c2ccc3c4c(cccc24)CC3)C1 (stereo unspecified) | -0.743 | i | -5.8 | 0.3 | 2.3 | -19.6 | .
OC(COCC(F)(F)C(F)(F)C(F)(F)C(F)F)Cn1c2ccccc2c2ccccc21 (stereo unspecified) | 0.94 | i | 86.0* | 0.6 | 2.2 | 107.7* | 109.6*
CC1=C(C(=O)Nc2ccc(C)cc2C)C(c2cccc(Cl)c2)n2nc(C(=O)OC(C)C)nc2N1 (stereo unspecified) | -0.0454 | i | -3.2 | -0.4 | 4.2 | 105.7* | 117.5*
O=C(N/N=C/c1ccco1)c1cc(-c2ccc3ccccc3c2)n[nH]1 | -1.06 | i | 15.0 | -10.0 | 2.3 | 110.1* | 4.2
CC(/C=C1\SC(=Nc2cccnc2)NC1=O)=C\c1ccccc1 | 1.74 | . | . | 8.6 | . | 26.8 | .
Cc1ccc(Nc2nc(N)c([N+](=O)[O-])c(NCc3ccccc3)n2)cc1 | -0.555 | . | . | -0.7 | . | 103.8* | 35.1
CC(C)n1cc(/C(N)=N/O)c(=O)n(Cc2ccccc2)c1=O | 0.986 | . | . | -0.8 | . | 5.1 | .
O=C(Nc1cccc([N+](=O)[O-])c1)c1ccccc1 | 1.8 | . | . | -0.4 | . | -5.0 | .
CCc1ccc(OCC(=O)NC(NC(=S)Nc2ccc(Cl)cc2)C(Cl)(Cl)Cl)cc1 (stereo unspecified) | -0.0416 | i | 60.8* | -0.4 | 5.5 | 101.6* | 70.0*
SMILES | Dynein transport | Autophagy HCS | Lmaj promast | bCat nuc transl | MT stabilizer | CHOP inhibitor | CHOP inh conf
O=C(CC1C(=O)NCCN1Cc1c(F)cccc1Cl)NCCCn1cccn1 (stereo unspecified) | 2.84 | . | . | 0.1 | . | -4.5 | .
O=C(C1=C[C@H](C2CC2)C[C@H](OCCCCO)O1)N1CCN(Cc2ccccc2)CC1 | 0.412 | i | -1.1 | -1.0 | 2.4 | 7.3 | .
O=C(N/N=C/C=C\c1ccccc1[N+](=O)[O-])c1cc(-c2ccc3ccccc3c2)n[nH]1 | -0.0286 | i | 23.7 | -2.6 | 9.1 | 106.2* | -33.8
CC(C)(C)C1CCc2onc(C(=O)Nc3cccc(O)c3)c2C1 (stereo unspecified) | -0.374 | i | -3.0 | 2.9 | 1.5 | 109.4* | 25.2
Cc1ccc(S(=O)(=O)N2CCN(C(=O)CCC(=O)N3CCc4ccccc43)CC2)cc1 | . | . | . | -0.2 | . | . | .
O=C1CC(C(=O)Nc2ccc(Cl)c(Cl)c2)S/C(=N\N=C\c2ccco2)N1 (stereo unspecified) | 1.9 | . | . | -0.2 | . | 100.1* | 23.2
CCOc1cc(/C=C2/C(=O)ON=C2C)ccc1OCc1ccccc1F | 1.26 | i | 58.3* | 0.2 | 3.8 | 98.9* | 111.7*
Cc1nc(SCC(=O)Nc2ccc(F)cc2)c(C#N)c(C)c1CC(=O)c1ccc(Br)cc1 | 0.0278 | i | -3.5 | 0.2 | 3.4 | 103.0* | 96.8*
O=C(c1ccc(-c2ccccc2)cc1)C1CCCN(C(=O)Cn2cncn2)C1 (stereo unspecified) | -0.699 | i | 4.4 | 1.6 | 2.4 | 37.7 | .
Cc1ccc(C)c(NC(=O)c2sc(Cl)nc2-c2ccccc2)c1 | -0.165 | i | 25.9 | 1.5 | 0.8 | -17.5 | .
CCc1ccc2c(c1)/C(=C/C(=O)c1cccs1)C(=O)N2 | -1.08 | i | 100.5* | -2.7 | 8.3 | 108.7* | -22.5
CCc1cccc(C)c1NC(=O)CSc1nc(-c2ccccc2F)nc2nc[nH]c12 | 1.85 | i | 62.0* | -1.8 | 1.9 | 108.0* | 56.1
O=C(Nc1cccc(NC(=O)c2ccccc2[N+](=O)[O-])n1)c1ccccc1[N+](=O)[O-] | -0.497 | i | -0.1 | . | 1.4 | 13.7 | .
CC1(C)Cc2nc3sc4c(SCC(=O)O)ncnc4c3cc2CO1 | -0.728 | . | . | 0.2 | . | 35.6 | .
Cc1cccc(NC(=S)N(Cc2cccs2)Cc2cc3cc(C)ccc3[nH]c2=O)c1 | 0.0713 | i | 26.1 | -0.6 | 1.7 | 43.0 | .
Cc1ccc(-c2nn(C)c(=O)c3ccccc23)cc1CNC(=O)Cn1nc(-c2ccccc2)c2ccccc2c1=O | -0.477 | i | -6.2 | 1.1 | 2.4 | 97.2* | 78.5*
CC(=O)Nc1ccc(C(=O)N/N=C/c2cc(Br)cc(Br)c2O)cc1 | 2.11 | i | 24.9 | 7.7 | 4.0 | 104.6* | 35.0
c1coc(-c2nnc3n2C2(CCCC2)Cc2ccccc2-3)c1 | 2.5 | i | 15.1 | 1.0 | 3.5 | -0.2 | .
CC(C)CCNC(=O)COC(=O)c1cc(Br)c(Br)s1 | -0.262 | i | -1.2 | 0.2 | 5.7 | 13.5 | .
